These results are taken from publication PMC12145421 (NPJ Science of Food, 2025).

Structures are written as SMILES. Values after ≈ are worked out from the molar mass of the structure shown.

Data set [1] is described as follows: Solubility studies of CoQ10 in water by HPLC. The format is physicochemical. The method, boiled down:
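The powder was mixed with an equal volume of water to give a supersaturated solution. It was shaken at 200 rpm in a 25 °C water bath for 24 h. CoQ10 was measured by HPLC on a C8 column at 45 °C with methanol at 1 mL/min, against a 0.05–25 μg/mL standard curve. Triplicate independent experiments; mean ± SD.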

Data set [2] in a line: In vivo bioavailability study, plasma CoQ10 after oral administration to rats. The note with it: male, SD, rat, 15 mg/kg. The gist of the method:
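Six-week-old SPF male rats (180–200 g), acclimatised ≥3 days at 23–25 °C with a 12 h light/dark cycle, n = 5 per group, fasted 12 h. Oral 15 mg/kg dose in 0.5% (w/v) sodium CMC. Tail-vein blood at 0, 0.5, 1, 2, 4, 8, 12 and 24 h. Plasma extracted with n-propanol and assayed by HPLC against a 0–3000 ng/mL plasma standard curve. Non-compartmental model; AUC by linear trapezoid.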

In data set [1], `COC1=C(OC)C(=O)C(C/C=C(\C)CC/C=C(\C)CC/C=C(\C)CC/C=C(\C)CC/C=C(\C)CC/C=C(\C)CC/C=C(\C)CC/C=C(\C)CC/C=C(\C)CCC=C(C)C)=C(C)C1=O` [CoQ10, Coenzyme Q10] came in with a solubility at 24 h of 2.3 µg/mL (≈ 2.66 µM). In data set [2], the exposure AUC(0-t) was 196 ± 96.9 ng·h/mL and the peak level (Cmax) was 50.3 ± 5.7 ng/mL. Moreover, the Tmax in data set [2] (Tmax, rats, oral, n = 5, plasma CoQ10) is ~1 h.

A word on the solubility: it is how much of the substance goes into solution per volume. Low values mean little dissolved substance, high ones much dissolved substance. The term AUC(0-t) denotes exposure summed from dosing to a finite time, without extrapolation to infinity. A high value points to more exposure. By Cmax is commonly meant the maximum level reached in the sampled fluid or tissue. For orientation: Tmax means the time from dosing to the highest level.
